One series deals with Acetylcholinesterase (Homo sapiens, UniProt P22303). The experiment in a line: Inhibition of recombinant human AChE using acetylthiocholineiodide as substrate preincubated for 20 mins followed by substrate addition by Ellman's method. The procedure, abridged:
(§1)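 Enzyme was 0.02 U/mL human recombinant AChE or human serum BChE. Non-enzymatic hydrolysis was corrected. IC50 came from a % inhibition vs log[I] regression. Selectivity = IC50 hBChE/IC50 hAChE. Mean ± SEM of ≥2 experiments, each in duplicate/triplicate.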

Series [1] concerns the target Beta-secretase 1 (Homo sapiens) (UniProt P56817). The experiment in a line: Inhibition of recombinant human BACE-1 at 1 uM using methoxycoumarin-Ser-Glu-Val-Asn-Leu-Asp-Ala-Glu-Phe-Lys-dinitrophenyl as substrate preincubated for 1 hr followed by substrate addition and measured after 15 mins by fluorescence based assay relative to control. The settings on record: time 75.0 min.

The nature of series [2]: Permeability of the compound in PBS/EtOH buffer (70:30) by PAMPA-BBB assay. The note with it: read-out: permeability. It counts as ADME. The procedure, abridged:
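PAMPA-BBB permeability, reported as Pe in 10⁻⁶ cm s⁻¹, with CNS+ defined as Pe > 5.1. Mean ± SD of three experiments, each in triplicate.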

Series [3] is described as follows: Selectivity index, ratio of IC50 for human serum BChE using butyrylthiocholineiodide as substrate to IC50 for recombinant human AChE using acetylthiocholine iodide as substrate. The procedure, abridged: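 Ellman spectrophotometric assay in 0.1 M phosphate buffer, pH 8.0, with 340 μM DTNB. Enzyme was 0.02 U/mL human recombinant AChE or human serum BChE. […] Then 550 μM ATCh or BTCh was added, and A412 was followed for 210 s. Non-enzymatic hydrolysis was corrected. IC50 came from a % inhibition vs log[I] regression. Selectivity = IC50 hBChE/IC50 hAChE. Mean ± SEM of ≥2 experiments, each in duplicate/triplicate.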

Series [4] addresses T1, Cholinesterase (Homo sapiens, UniProt P06276). The experiment in a line: Inhibition of human serum BChE using butyrylthiocholineiodide as substrate preincubated for 20 mins followed by substrate addition by Ellman's method. Format: cell-free. The procedure, abridged: as §1
Series [5] can be described thus: Antioxidant activity assessed as DPPH radical scavenging activity incubated for 30 mins under dark condition by UV-Vis spectrophotometric analysis. Format: functional. On the technique in general: Loss of DPPH colour is used to gauge radical scavenging.
The target in series [6] is Beta-secretase 1 (Homo sapiens) (UniProt P56817). The experiment in a line: Inhibition of recombinant human BACE-1 at 5 uM using methoxycoumarin-Ser-Glu-Val-Asn-Leu-Asp-Ala-Glu-Phe-Lys-dinitrophenyl as substrate preincubated for 1 hr followed by substrate addition and measured after 15 mins by fluorescence based assay relative to control. The settings on record: time 75.0 min.
Sequence of Beta-secretase 1 (Homo sapiens) (P56817 whole entry): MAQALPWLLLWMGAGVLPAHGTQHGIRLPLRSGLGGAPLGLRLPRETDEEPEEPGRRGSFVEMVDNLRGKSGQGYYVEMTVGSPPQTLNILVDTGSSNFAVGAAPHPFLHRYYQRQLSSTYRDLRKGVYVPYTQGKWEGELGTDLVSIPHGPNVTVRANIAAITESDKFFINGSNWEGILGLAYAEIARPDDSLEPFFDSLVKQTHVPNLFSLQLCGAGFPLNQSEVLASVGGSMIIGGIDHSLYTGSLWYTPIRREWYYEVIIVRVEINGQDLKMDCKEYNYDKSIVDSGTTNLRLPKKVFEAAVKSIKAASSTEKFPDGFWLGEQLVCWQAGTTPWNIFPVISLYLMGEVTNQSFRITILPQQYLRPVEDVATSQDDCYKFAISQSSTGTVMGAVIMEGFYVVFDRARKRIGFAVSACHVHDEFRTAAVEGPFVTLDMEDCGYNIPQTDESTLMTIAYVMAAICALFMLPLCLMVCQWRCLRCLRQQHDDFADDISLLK

Series [7] is described as follows: Drug concentration in wild type C57BL6 mouse plasma at 2 mg/kg, ip thrice a week for 2 weeks observed after 4 hrs post last dose by HPLC/MS/MS analysis. The note with it: in vivo.
Series [8] in a line: Drug concentration in wild type C57BL6 mouse brain at 2 mg/kg, ip thrice a week for 2 weeks observed after 4 hrs post last dose by HPLC/MS/MS analysis. The settings on record: in vivo.
The target in series [9] is T1, Cholinesterase. As to the kind of experiment: Inhibition of human serum BChE at 100 uM using butyrylthiocholineiodide as substrate preincubated for 20 mins followed by substrate addition by Ellman's method relative to control. It counts as cell-free.
Series [10] deals with Acetylcholinesterase (Electrophorus electricus) (UniProt O42275). As to the kind of experiment: Displacement of propidium iodide from PAS-region of electric eel AChE assessed as decrease in fluorescence intensity at 4 to 92 uM by spectrofluorimetric analysis relative to control. Set-up: scale not given: the % may be the effect or the level left. The settings on record: dose 4-92 µM. In short, it runs like this:
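Back-titration fluorescence assay using electric eel AChE (type VI-S). Inhibitor was added in successive aliquots from a MeOH stock. Emission was read at 602 nm with excitation at 535 nm, after subtracting blanks. […] Three independent experiments.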

Calls of active or inactive are those of the source. Some results are limits rather than exact numbers.

T1 sequence (P06276 whole entry): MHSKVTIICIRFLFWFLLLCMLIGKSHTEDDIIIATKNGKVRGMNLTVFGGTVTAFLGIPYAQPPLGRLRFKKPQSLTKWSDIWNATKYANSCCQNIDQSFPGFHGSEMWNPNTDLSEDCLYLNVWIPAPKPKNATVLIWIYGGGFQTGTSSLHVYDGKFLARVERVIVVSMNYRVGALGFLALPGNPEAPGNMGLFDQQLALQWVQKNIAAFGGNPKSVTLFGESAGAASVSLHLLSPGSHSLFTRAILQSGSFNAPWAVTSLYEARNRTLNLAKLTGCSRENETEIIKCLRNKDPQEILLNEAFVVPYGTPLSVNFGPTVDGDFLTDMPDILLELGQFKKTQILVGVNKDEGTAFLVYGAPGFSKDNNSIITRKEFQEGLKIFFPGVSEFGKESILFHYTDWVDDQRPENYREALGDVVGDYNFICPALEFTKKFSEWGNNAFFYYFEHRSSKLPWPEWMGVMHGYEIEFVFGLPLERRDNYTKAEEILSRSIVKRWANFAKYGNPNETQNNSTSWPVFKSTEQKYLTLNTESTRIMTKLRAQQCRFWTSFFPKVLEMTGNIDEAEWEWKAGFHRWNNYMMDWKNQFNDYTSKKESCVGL
Sequence of Acetylcholinesterase (P22303 whole entry): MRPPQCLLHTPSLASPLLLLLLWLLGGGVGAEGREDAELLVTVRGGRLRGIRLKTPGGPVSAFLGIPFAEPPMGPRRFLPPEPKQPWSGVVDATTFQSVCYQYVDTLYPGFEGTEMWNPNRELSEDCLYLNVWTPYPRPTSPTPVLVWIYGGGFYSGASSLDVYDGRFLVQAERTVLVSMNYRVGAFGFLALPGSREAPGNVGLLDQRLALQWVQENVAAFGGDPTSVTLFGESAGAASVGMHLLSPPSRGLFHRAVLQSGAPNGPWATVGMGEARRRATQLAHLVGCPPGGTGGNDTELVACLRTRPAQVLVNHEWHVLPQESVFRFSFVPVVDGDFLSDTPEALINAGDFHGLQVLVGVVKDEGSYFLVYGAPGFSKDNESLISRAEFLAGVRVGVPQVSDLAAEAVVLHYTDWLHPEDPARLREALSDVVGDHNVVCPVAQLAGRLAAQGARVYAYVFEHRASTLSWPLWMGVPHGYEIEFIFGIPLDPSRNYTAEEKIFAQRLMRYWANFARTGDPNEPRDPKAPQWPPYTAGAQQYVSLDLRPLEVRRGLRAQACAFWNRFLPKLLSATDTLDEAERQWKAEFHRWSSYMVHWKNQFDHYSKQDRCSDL
Sequence of Acetylcholinesterase (Electrophorus electricus) (O42275 24-633 limits assumed): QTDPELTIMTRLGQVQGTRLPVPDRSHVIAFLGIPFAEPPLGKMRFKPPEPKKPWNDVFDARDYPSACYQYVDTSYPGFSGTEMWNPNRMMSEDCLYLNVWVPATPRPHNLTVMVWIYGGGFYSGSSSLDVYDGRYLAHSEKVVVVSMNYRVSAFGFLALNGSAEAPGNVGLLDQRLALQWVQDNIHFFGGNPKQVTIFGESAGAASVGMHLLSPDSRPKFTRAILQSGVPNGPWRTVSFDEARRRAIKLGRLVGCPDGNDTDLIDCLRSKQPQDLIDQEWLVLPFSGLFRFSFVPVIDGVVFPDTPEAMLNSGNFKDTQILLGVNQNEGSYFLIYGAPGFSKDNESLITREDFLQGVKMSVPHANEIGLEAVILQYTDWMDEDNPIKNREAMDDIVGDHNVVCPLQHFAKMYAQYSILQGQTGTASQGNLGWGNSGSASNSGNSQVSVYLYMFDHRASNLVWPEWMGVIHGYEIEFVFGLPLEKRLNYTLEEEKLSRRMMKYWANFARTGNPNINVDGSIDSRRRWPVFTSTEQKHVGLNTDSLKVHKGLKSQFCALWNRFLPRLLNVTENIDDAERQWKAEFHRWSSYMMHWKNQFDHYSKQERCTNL

What is called IC50 is the concentration needed to halve the response being measured. A word on the inhibition: it is the share of the control response that was lost under treatment. Consider `COc1cc(CNC(=O)c2ccc(CNc3c4c(nc5cc(Cl)ccc35)CC3C=C(C)CC4C3)cc2)ccc1O` (stereo unspecified), for which the 50% inhibitory concentration (IC50) worked out at 24.9 nM on Acetylcholinesterase, 290 nM against Cholinesterase [4] and 71400 nM in series [5]. The inhibition result in series [1] is “inactive”. The Papp in [2] turned out to be 14.3 ×10⁻⁶ cm/s. For the same compound, the Ratio IC50 in series [3] came out at 11.6.

`CC1=CC2Cc3nc4cc(Cl)ccc4c(N)c3C(C1)C2` (stereo unspecified): the inhibition in series [6] turned out to be 14%.

With `COc1cc(CNC(=O)CCCCCCCNc2c3c(nc4cc(Cl)ccc24)CC2C=C(C)CC3C2)ccc1O` (stereo unspecified), the IC50 at Acetylcholinesterase was 1.94 nM; against Cholinesterase [4] it was 51.8 nM; in [5] it was 70800 nM. Further, the inhibition in [1] came out at 3.6%. In addition, the Papp in series [2] was determined as 20.1 ×10⁻⁶ cm/s. Further, in [3], the Ratio IC50 stood at 26.7.

Regarding `COc1cc(CNC(=O)CCCCCCCCNc2c3c(nc4cc(Cl)ccc24)CC2C=C(C)CC3C2)ccc1O` (stereo unspecified), the results for the IC50 (at Acetylcholinesterase; against Cholinesterase [4]; in series [5]) were 2.94 nM, 36.1 nM and 64600 nM, respectively. In series [1], the inhibition amounted to 23.7%. Besides, the Papp in series [2] amounted to 21.8 ×10⁻⁶ cm/s. The Ratio IC50 in [3] was determined as 12.3.

For the compound `COc1cc(CNC(=O)CCCCNc2c3c(nc4cc(Cl)ccc24)CC2C=C(C)CC3C2)ccc1O` (stereo unspecified), the IC50 at Acetylcholinesterase turned out to be 5.48 nM; against Cholinesterase [4], 52.2 nM; in series [5], 68500 nM. Further, the inhibition in [1] was 55.6%. Further, the Papp in series [2] was 11.5 ×10⁻⁶ cm/s. For the same compound, the Ratio IC50 in series [3] turned out to be 9.5.

Turning to `COc1cc(CNC(=O)CCCCCNc2c3c(nc4cc(Cl)ccc24)CC2C=C(C)CC3C2)ccc1O` (stereo unspecified), the IC50 on Acetylcholinesterase came out at 4.35 nM; on Cholinesterase [4], 70 nM; in series [5], 62600 nM. Moreover, the inhibition in series [1] was 34.3%. Also, the Papp in series [2] was 14.9 ×10⁻⁶ cm/s. In [3], the Ratio IC50 stood at 16.1.

As to `COc1cc2c(cc1OC)C(=O)C(CC1CCN(Cc3ccccc3)CC1)C2` (stereo unspecified) [DONEPEZIL], the concentration at 336 h in series [7] amounted to 6460 ng/mL; in series [8], 6130 ng/g.

Consider `COc1cc(CNC(=O)CCCC/C=C/C(C)C)ccc1O` [CAPSAICIN], for which the IC50 was more than 200000 nM on Acetylcholinesterase and 50300 nM in series [5]. In addition, the inhibition at Cholinesterase [9] turned out to be 20%. Moreover, the inhibition entry in series [1] was “inactive”. For the same compound, the Papp in series [2] came to 10.3 ×10⁻⁶ cm/s. Besides, the Activity in series [10] was 11%.

As to `COc1cc(CNC(=O)CCCC/C=C/CCCNc2c3c(nc4cc(Cl)ccc24)CC2C=C(C)CC3C2)ccc1O` (stereo unspecified), the IC50 is 5.64 nM on Acetylcholinesterase, 53.1 nM against Cholinesterase [4] and 54600 nM in series [5]. For the same compound, the inhibition in series [1] worked out at 21.6%. Besides, the Papp in series [2] was determined as 22.3 ×10⁻⁶ cm/s. For the same compound, the Ratio IC50 in series [3] was found to be 9.4.

For `COc1cc(CNC(=O)CCCC/C=C/CNc2c3c(nc4cc(Cl)ccc24)CC2C=C(C)CC3C2)ccc1O` (stereo unspecified), the values for the IC50 (on Acetylcholinesterase; at Cholinesterase [4]; in series [5]) were 4.41 nM, 78.1 nM and 31700 nM, respectively. Besides, the inhibition entry in [1] was “inactive”. Moreover, the Papp in [2] was 16.8 ×10⁻⁶ cm/s. Further, the Ratio IC50 in [3] came out at 17.7.

The values above are taken from ChEMBL document CHEMBL4706642, “Discovery of a Potent Dual Inhibitor of Acetylcholinesterase and Butyrylcholinesterase with Antioxidant Activity that Alleviates Alzheimer-like Pathology in Old APP/PS1 Mice” (J Med Chem, 2021).
